Compound activity (PubChem BioAssay)
ABHD5-PLIN5 inh: ABHD5-PLIN5 interaction inhibitors, primary screen, cell lysate, split luciferase complementation, luminescence. 360,000 compounds, 0.78% hits. inhibition, % at 4 µM. AID 602281, 2012. Perilipin-5 (Homo sapiens) + 1-acylglycerol-3-phosphate O-acyltransferase ABHD5 (Homo …. Split G. princeps luciferase complementation, 4 h;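 active = inhibition above the mean inhibition across every tested compound plus 3 SD, cut at about 22% in these data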;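 also: 0% = DMSO only wells and the 100% control is not disclosed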
APOBEC3A inh: APOBEC3A ssDNA deaminase inhibitors, primary screen, selectivity assay for APOBEC3G inhibitor project, biochemical, FAM/TAMRA oligo cleavage fluorescence | 330,000 compounds, 0.41% hits | DNA dC->dU-editing enzyme APOBEC-3A (Homo sapiens), P31941 | recombinant A3A, FAM/TAMRA ssDNA deamination fluorescence | inhibition, % at 20 µM;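 active = at least 40% inhibition at 20 µM here, with at most 30% in a related deaminase screen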;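 also: plate controls were A3A with DMSO for no effect and wells lacking A3A enzyme for full effect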
FN deposition inh: inhibitors of fibronectin matrix deposition, primary screen, AH1F cells, Alexa488-fibronectin fluorescence, plate reader. AH1F fibroblasts, overnight. inhibition, % at 12.6 µM. 350,000 compounds, 0.086% hits;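 active = mean inhibition across replicates of 30% or more, regardless of how many single replicates reach that level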;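 also: positive control wells lacked labelled fibronectin entirely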
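Material – AH1F fibroblast monolayer, labelled fibronectin deposition · Reagent – labelled fibronectin 24 nM · Timing – 1 h adhesion, overnight exposure · Measured by – fluorescence at 485 nm excitation, 525 nm emission · Read-out – inhibition of fibronectin deposition signal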
A3G deaminase: APOBEC3G DNA deaminase inhibitors, primary screen, biochemical, fluorescence, single-stranded DNA substrate, uHTS; recombinant A3G, ssDNA deamination FAM/TAMRA fluorescence; DNA dC->dU-editing enzyme APOBEC-3G (Homo sapiens), Q9HC16; inhibition, % at 20 µM; 330,000 compounds, 0.28% hits;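 active = inhibition of at least 40% at 20 µM, with no more than 30% in the related APOBEC3A deaminase screen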;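 also: plate controls were DMSO wells with A3G for no effect and wells lacking A3G enzyme for full effect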
Target sequence (Q9HC16 whole entry, looked up): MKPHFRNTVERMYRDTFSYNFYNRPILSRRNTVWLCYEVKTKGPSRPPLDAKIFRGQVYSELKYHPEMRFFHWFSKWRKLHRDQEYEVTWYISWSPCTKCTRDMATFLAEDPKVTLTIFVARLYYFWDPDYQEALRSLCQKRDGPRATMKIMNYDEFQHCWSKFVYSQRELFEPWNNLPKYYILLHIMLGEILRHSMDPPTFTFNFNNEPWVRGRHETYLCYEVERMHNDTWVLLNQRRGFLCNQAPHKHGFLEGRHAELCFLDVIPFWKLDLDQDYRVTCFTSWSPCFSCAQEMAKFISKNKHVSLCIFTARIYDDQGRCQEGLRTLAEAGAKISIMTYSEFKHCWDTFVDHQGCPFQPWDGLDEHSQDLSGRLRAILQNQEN
A3A conf: APOBEC3A deaminase inhibitors, retest, confirmation, selectivity assay for APOBEC3G inhibitor project, biochemical, single concentration, fluorescence readout; 1,400 compounds, 63% hits; shares compounds with APOBEC3A inh; recombinant A3A, ssDNA deaminase UDG fluorescence assay; inhibition, % at 20 µM;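 active = inhibition reaching a set limit, 80% of the first screen's cutoff, at 20 µM in any replicate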;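 also: plate controls were DMSO wells with A3A for no effect and wells lacking A3A enzyme for full effect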
UDG A3A counter: E. coli UDG inhibitors, confirmation, counter-screen for APOBEC3A inhibitor project, biochemical, single concentration, fluorescence, FAM/TAMRA oligo | shares compounds with APOBEC3A inh | UDG counterscreen, FAM/TAMRA uracil oligo fluorescence | inhibition, % at 20 µM | 1,000 tested, under 10 active | AID 504714, 2011; call rule not given here
Active calls of the source: *; . = no result given; ! = not confirmed by another sample. Rows were chosen to be rich in hits. Some 1.2% of all compounds tested hit in one or more screens of this group.

SMILES | ABHD5-PLIN5 inh | APOBEC3A inh | FN deposition inh | A3G deaminase | A3A conf | UDG A3A counter
CCOC(=O)CN1C(=O)S/C(=C\c2ccc(-c3ccc(C(=O)O)c(Cl)c3)o2)C1=O | 2 | 58* | 0 | 16 | 40* | -12
COc1ccc(S(=O)(=O)Nc2ccc3c(c2)C(=O)N([C@H](C)CO)C[C@@H](C)[C@@H](CN(C)Cc2ccc4c(c2)OCO4)O3)cc1 | . | . | 2 | . | . | .
Nc1ccc(C(=O)C(=O)c2ccc(N)cc2)cc1 | 3 | -2 | 13 | -5 | . | .
Cc1ccc(NC(=O)CN(C)C(=O)Cc2ccc(Cl)c(Cl)c2)cc1 | -3 | -3 | 0 | -8 | . | .
CCOc1cc(C2C3=C(CC(C)(C)CC3=O)N(CCOC)C3=C2C(=O)CC(C)(C)C3)ccc1OC | -7 | 49* | -4 | 7 | 26 | .
CCOC(=O)c1c(NC(=O)Cn2ccsc2=N)sc(C)c1C | -8 | 57* | 7 | 10 | 24 | .
CC[N+]1(CC)CC2CCC(C)(C1)C2(C)C (configuration not stated) | 4 | 58* | 14 | 9 | 79* | 8
Cc1ccc2nc(N(CCCN(C)C)C(=O)CS(=O)(=O)c3ccccc3)sc2c1 | -3 | 5 | -4 | 1 | . | .
c1ccc2[nH]c(-c3ccnc4ccccc34)nc2c1 | 1 | 98*! | 0 | -1 | 10 | .
CC(C)(C)C1CCC(OC(=O)C[N+]2(C)CCCCC2)CC1 (configuration not stated) | -2 | 90* | 4 | 11 | 84* | 1
COc1cc(C(N)=O)cc(Br)c1OC | 1 | 44* | . | 17 | 47* | 1
CNC[C@H]1Oc2ccc(NC(=O)Nc3ccc(F)cc3)cc2CC(=O)N([C@@H](C)CO)C[C@@H]1C | . | . | 1 | . | . | .
COCC(=O)Nc1ccc2c(c1)OC[C@H](C)N(C(=O)c1cnccn1)C[C@H](C)[C@@H](OC)CN(C)C2=O | . | . | -8 | . | . | .
Cc1ccc(S(=O)(=O)NCC[C@@H]2CC[C@H](NS(=O)(=O)c3ccccc3Cl)[C@H](CO)O2)cc1 | . | . | -8 | . | . | .
CCCNC(=O)C[C@H]1CC[C@@H]2[C@H](COC[C@@H](O)CN2Cc2ccc(Cl)c(Cl)c2)O1 | . | . | -1 | . | . | .
O=C1CCCc2cnnn2COCCN1 | . | . | -2 | . | . | .
CC(=O)Nc1ccc2c(c1)C(=O)N(C)[C@H]1CC[C@H](CC(=O)NCc3ccccc3)O[C@@H]1CO2 | . | . | -19 | . | . | .
CCCc1n(CC(O)COC2CCCCC2)c2ccccc2[n+]1C (configuration not stated) | 0 | 56* | . | 13 | 76* | 1
O=C(NC[C@H]1[C@@H](c2ccccc2)[C@@H](CO)N1Cc1ccccn1)C1CCC1 | . | . | 0 | . | . | .
COc1ccc(C2=[N+](C)CCn3cccc32)c(OC)c1 | -10 | 63* | 3 | 14 | 73* | 3
C[C@H](NC(=O)N(C)C[C@H]1OCc2ccccc2-c2ccccc2C(=O)N([C@H](C)CO)C[C@@H]1C)c1ccccc1 | . | . | -10 | . | . | .
C/C(CC(=O)Nc1ccc(Cl)c(Cl)c1)=N\NC(=O)C(=O)N1CCCCC1 | 4 | 62* | 3 | 9 | 16* | -1
COc1ccccc1OC(C)C(=O)N1CCC(Cc2ccccc2)CC1 (configuration not stated) | 15 | 55* | -6 | 5 | 47* | -2
CC1CCN(C(=O)c2ncn3c2C(=O)N[C@H](C)C3)CC1 | . | . | -5 | . | . | .
C1=Nc2ccccc2CN1c1ccccc1 | 5 | -3 | . | -6 | . | .
COCC(=O)Nc1ccc2c(c1)OC[C@@H](C)N(C(=O)C1CCCC1)C[C@H](C)[C@H](OC)CN(C)C2=O | . | . | -4 | . | . | .
Cc1ccc(S(=O)(=O)N(CC(=O)O)Cc2ccco2)cc1 | 2 | 52* | 6 | 12 | 56* | 1
COCC(C)NC(C(=O)Nc1cccc(C(C)=O)c1)c1ccccc1 (configuration not stated) | 6 | 6 | -8 | 3 | . | .
CN1CCC(N(C)S(=O)(=O)c2ccc(NC(=O)COc3ccc(Br)cc3Cl)cc2)CC1 | 8 | 42* | . | -6 | 48* | 2
